Data set [1] relates to L1210. Description: Inhibition of growth of murine leukemia (L1210) cells. It is filed as functional, cell-based. The following applies: Mus musculus. A digest of the protocol: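 Murine leukemia L1210 cells grown in culture with drug for 40 h; IC50 taken as the concentration (nM) giving 50% growth inhibition.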
The test system of data set [2] is Lewis lung carcinoma cell line. Description: Optimal dose administered intraperitoneally to mice infected with Lewis lung carcinoma cells(LL) in vivo. Format: functional, Mus musculus.
Data set [3] deals with P388. Description: The percentage increase in lifespan of compound with P388 tumor bearing controls when treated at optimal dose. Format: functional, Mus musculus. The essentials:
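P388 leukemia: 10^6 cells inoculated intraperitoneally. ILSmax is the percentage lifespan increase over tumor-bearing controls at the optimal dose (mg/kg per day). Groups of six; long-term survivors counted at 50 days; values above 20% considered significant.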

The test system of data set [4] is P388. Description: Optimal dose following i.p. administration on days 1,5 and 9 after inoculation of 10e6 P388 leukemia cells to mice. It is filed as functional, Mus musculus. The essentials:
(§1)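 Mice inoculated intraperitoneally with 10^6 P388 leukemia cells. Drug given i.p. as a solution in 0.1 mL 30% v/v ethanol/water on days 1, 5 and 9. Optimal dose in mg/kg per day. ILS is the percent increase in lifespan over untreated tumor-bearing controls at that dose; above 20% counted significant. Long-term survival judged at 50 days, groups of six.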

Data set [5] relates to poly[d(A-T)] and poly[d(G-C)]. Description: Binding constant for poly[d(A-T)] and poly[d(G-C)] by ethidium bromide displacement.
Data set [6] deals with Lewis lung carcinoma cell line. Description: Optimal dose administered intraperitoneally to mice infected with Lewis lung carcinoma cells(LL) in vivo. Format: functional, Mus musculus.
In data set [7] the test system is P388. Description: Optimal dose administered intraperitoneally on days 1,5 and 9 after intraperitoneal inoculation of 10e6 P388 leukemia cells in vivo. Format: functional, Mus musculus. A digest of the protocol: as §1
The test system of data set [8] is Lewis lung carcinoma cell line. Description: The percentage increase in lifespan of compound with Lewis lung carcinoma tumor bearing controls when treated at OD; Not active. The following applies: Mus musculus. Format: functional, cell-based.
Data set [9] concerns P388. Description: The percentage increase in lifespan of compound with P388 tumor bearing controls when treated at optimal dose; Not active. Format: functional. To be noted: Mus musculus. The essentials: as §1
Data set [10] has as its system Lewis lung carcinoma cell line. Description: The percentage increase in lifespan of compound with Lewis lung carcinoma tumor bearing controls when treated at OD. It is filed as functional, Mus musculus. The essentials: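 Lewis lung carcinoma: 10^6 cells inoculated intravenously. ILSmax is the percentage increase in lifespan over tumor-bearing controls at the optimal dose (mg/kg per day). Groups of six; long-term survivors counted at 60 days; values above 40% considered significant.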

A short description of data set [11]: pKa was evaluated. Format: physicochemical. The essentials: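 pKa determined spectrophotometrically in aqueous solution.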
Data set [12] relates to Lewis lung carcinoma cell line. Description: OD administered intraperitoneally to mice infected with Lewis lung carcinoma cells(LL) in vivo. Format: functional, Mus musculus.

The values below come from ChEMBL document CHEMBL1124080, “Potential antitumor agents. 55. 6-Phenylphenanthridine-4-carboxamides: a new class of DNA-intercalating antitumor agents” (J Med Chem, 1988).

Molecules are shown by their SMILES. Values joined by “and” are separate entries in the source; they are usually repeats but may differ in a detail not shown here. Equal entries are not always repeated. Active and inactive are the calls of the source.

The IC50 is the concentration that inhibits the measured activity by half. For orientation: pKa means the negative logarithm of the acid dissociation constant.

`CN(C)CCNC(=O)c1cccc2c1nc(-c1ccccn1)c1ccccc12.Cl` displayed an IC50 in [1] of 720 nM. The OD in [2] and in data set [4] was 65 mg/kg/day throughout. This molecule came in with an ILSmax in [3] of 20%. In addition, the Log K in [5] was 5.69 and 5.77.

`CN(C)CCNC(=O)c1cccc2c1nc(-c1ccc([N+](=O)[O-])cc1)c1ccccc12` showed an IC50 in data set [1] of 540 nM. Besides, the OD in data set [6] and in data set [7] was 65 mg/kg/day throughout. In [3], this molecule yielded an ILSmax of 65%. Also, the ILSmax entry in [8] was “inactive”. Further, the Log K in [5] was 6.41 and 6.54.

`CN(C)CCNC(=O)c1cccc2c1nc(-c1ccccc1Cl)c1ccccc12.Cl` came in with an IC50 in data set [1] of 2870 nM. For the same molecule, in data set [9], the ILSmax entry is “inactive”. The molecule also registered an OD in data set [4] of 45 mg/kg/day. Further, the Log K in [5] is 6.45 and 6.6.

In [1], `CN(C)CCNC(=O)c1cccc2c1nc(-c1ccc(F)cc1)c1ccccc12.Cl.Cl` showed an IC50 of 43 nM. The results for the OD in data set [2] and in data set [4] were 45 mg/kg/day and 20 mg/kg/day, respectively. For the same molecule, the results for the ILSmax in data set [10] and in data set [3] were 45% and 63%, respectively.

Consider `CN(C)CCNC(=O)c1cccc2c1nc(-c1ccc(Cl)cc1)c1ccccc12`, for which the pKa in data set [11] was determined as 2.52. In data set [1], the IC50 came out at 410 nM. Besides, the OD was 65 mg/kg/day in data set [2] and 45 mg/kg/day in data set [4]. In addition, the ILSmax in data set [3] was found to be 34%. Also, the ILSmax result in [8] is “inactive”. Besides, the Log K in data set [5] was 6.26 and 6.24.

In data set [1], `COc1ccc(-c2nc3c(C(=O)NCCN(C)C)cccc3c3ccccc23)cc1.Cl.Cl` returned an IC50 of 500 nM. The OD in data set [6] is 100 mg/kg/day; in data set [7], 65 mg/kg/day. In data set [3], this molecule returned an ILSmax of 22%. Besides, the ILSmax result in data set [8] is “inactive”.

In data set [1], `CN(C)CCCCNC(=O)c1cccc2c1ncc1ccccc12.Cl` registered an IC50 of 3290 nM. In addition, the OD in data set [7] worked out at 100 mg/kg/day. Also, the Log K in data set [5] is 5.64 and 5.28.

In data set [1], `CN(C)CCNC(=O)c1cccc2c1nc(-c1ccc(Br)cc1)c1ccccc12` displayed an IC50 of 1010 nM. Moreover, the OD in data set [6] worked out at 45 mg/kg/day; in [4], 65 mg/kg/day. In addition, in data set [9], the ILS max entry is “inactive”. Moreover, the ILSmax result in data set [8] was “inactive”. Further, the Log K in data set [5] was 7.04 and 6.76.

Take `CN(C)CCNC(=O)c1cccc2c1nc(-c1cccnc1)c1ccccc12.Cl.Cl.Cl`: in data set [1], the IC50 is 13 nM. The OD in data set [2] was 65 mg/kg/day; in data set [4], 45 mg/kg/day. Also, the ILSmax in data set [10] came out at 93%; in data set [3] it was 104%. Moreover, the Log K in [5] is 6.35 and 6.21.

In turn, `Br.Br.CN(C)CCNC(=O)c1cccc2c1nc(-c1ccc(O)cc1)c1ccccc12.Cl.Cl` returned an IC50 in data set [1] of 370 nM. Besides, the OD in [2] and in data set [4] was 65 mg/kg/day in each case. The ILS max result in data set [9] and in [8] was “inactive” in each case.

On to `CN(C)CCNC(=O)c1cccc2c1ncc1ccccc12.Cl.Cl`, for which the pKa in data set [11] is 2.95. For the same molecule, the IC50 in [1] is 2100 nM. The OD in [2] was 150 mg/kg/day; in data set [4] it was 100 mg/kg/day. Further, the values for the ILSmax in data set [10] and in data set [3] were 117% and 73%, respectively. Moreover, in data set [5], the Log K was 5.9 and 5.61.

For `CN(C)CCNC(=O)c1cccc2c1nc(-c1ccccc1)c1ccccc12`, the pKa in data set [11] was found to be 2.75. In addition, in data set [1], 120 nM corresponded to half-maximal inhibition (IC50). The values for the OD in [2] and in data set [4] were 65 mg/kg/day and 45 mg/kg/day, respectively. Further, the ILSmax in [10] is 126%; in data set [3], 92%. The Log K in [5] was 6.26 and 6.33.

In data set [1], `CN(C)CCNC(=O)c1cccc2c1nc(-c1ccc(I)cc1)c1ccccc12.Cl.Cl` came in with a half-inhibitory concentration (IC50) of 2240 nM. Further, the OD in [2] and in data set [4] was 65 mg/kg/day each time. Also, the ILSmax result in data set [9] and in data set [8] was “inactive” throughout. Besides, in data set [5], the Log K was 7.33 and 7.23.

In data set [1], `CN(C)CCCNC(=O)c1cccc2c1nc(-c1ccccc1)c1ccccc12.Cl.Cl` registered an IC50 of 1120 nM. The OD is 65 mg/kg/day in data set [2] and 45 mg/kg/day in [4]. Moreover, the ILSmax in data set [3] is reported as 24%. The ILSmax result in [8] is “inactive”. In data set [5], the Log K was 6.5 and 6.11.

As to `CN(C)CCNC(=O)c1cccc2c1nc(-c1cccc(Cl)c1)c1ccccc12.Cl.Cl`, the IC50 in data set [1] was 66 nM. Also, the OD in data set [2] came out at 100 mg/kg/day; in data set [4], 65 mg/kg/day. The ILSmax in data set [3] was found to be 88%. The Log K in data set [5] was 6.41 and 6.56.

Take `CN(C)CCNC(=O)c1cccc2c1nc(-c1ccc(N)cc1)c1ccccc12`: in data set [1], the IC50 stood at 130 nM. For the same molecule, the OD turned out to be 45 mg/kg/day in [6] and 30 mg/kg/day in data set [7]. The ILSmax in data set [3] came to 27%. Also, the ILSmax result in [8] was “inactive”. In data set [5], the Log K was 6.29 and 6.57.

`CN(C)CCNC(=O)c1cccc2c1nc(-c1ccc(NS(C)(=O)=O)cc1)c1ccccc12.Cl.Cl` displayed an IC50 in [1] of 350 nM. In addition, the values for the OD in [12] and in [4] were 20 mg/kg/day and 30 mg/kg/day, respectively. Besides, the ILSmax result in [9] and in data set [8] was “inactive” each time. In addition, the Log K in [5] was 6.24 and 6.36.

Take `CN(C)CCNC(=O)c1cccc2c1nc(-c1ccncc1)c1ccccc12.Cl.Cl`: half-maximal inhibition in data set [1] (IC50) required 14 nM. In addition, the OD in data set [2] and in [4] was 100 mg/kg/day each time. Moreover, the ILSmax in [3] is 93%. Further, the ILSmax result in data set [8] is “inactive”. In addition, the Log K in data set [5] is 6.9 and 7.

In turn, `CC(=O)Nc1ccc(-c2nc3c(C(=O)NCCN(C)C)cccc3c3ccccc23)cc1` showed an IC50 in data set [1] of 54 nM. Further, the OD in [6] amounted to 45 mg/kg/day; in data set [4] it was 30 mg/kg/day. The molecule also showed an ILSmax in data set [3] of 22%. For the same molecule, in data set [8], the ILSmax result is “inactive”. Also, in [5], the Log K is 6.13 and 6.31.

Regarding `CN(C)CCCNC(=O)c1cccc2c1ncc1ccccc12.Cl.Cl`, the IC50 in data set [1] came to 3590 nM. The same molecule registered an OD in data set [4] of 100 mg/kg/day. Besides, the Log K in data set [5] was 5.74 and 5.37.

`CN(C)CCCCNC(=O)c1cccc2c1nc(-c1ccccc1)c1ccccc12.Cl.Cl` returned an IC50 in data set [1] of 1060 nM. Also, the OD in data set [2] stood at 45 mg/kg/day; in [7], 65 mg/kg/day. Moreover, the ILS max entry in data set [9] was “inactive”. The ILSmax result in [8] was “inactive”. Also, the Log K in [5] was 6.59 and 6.4.
